What all share (assay type): functional
Assay [1] relates to Aspergillus fumigatus. Kind of assay: Induction of change in glucosamine-fructose-6-phosphate aminotransferase protein level in iTRAQ-118 labelled cell wall fraction of drug-resistant Aspergillus fumigatus EMFR-S678P at 0.12 ug/ml after 48 hrs in YPD medium by MS (MS/MS) analysis relative to control. A digest of the protocol:
(§1)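 Conidia at 1 × 10⁵/ml were grown at 37°C, shaking at 225 rpm, in YPD with or without 0.12 μg/ml caspofungin for 24 or 48 h. The culture filtrate was kept as the secreted fraction. Mycelia were lysed by French press in HEPES/glycerol/EDTA/PMSF/DTT buffer, and the 5,000 × g pellet was washed to give CW/PM. Proteins were reduced, alkylated and trypsin-digested at 37°C overnight, then iTRAQ-labelled and run by 2D LC-MS/MS. Ratios are the median of unique-peptide ratios, median-normalized, versus the no-drug control.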

For assay [2], the system named is Aspergillus fumigatus. Kind of assay: Induction of change in hypothetical protein locus AFUA_8G07100 level in iTRAQ-116 labelled secreted fraction of drug-susceptible Aspergillus fumigatus KU80 delta-akuB at 0.12 ug/ml after 48 hrs in YPD medium by MS (MS/MS) analysis relative to control. In outline: (§2)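 Conidia (1 × 10⁵/ml) grown in YPD, 37°C, 225 rpm, ± 0.12 μg/ml caspofungin; filtrate taken as secreted fraction, French-press lysate 5,000 × g pellet as cell wall/plasma membrane. Trypsin digests 8-plex iTRAQ-labelled (drug-free channels as references), pooled, 2D-chromatography, MS/MS. Median-normalized; protein ratio = median of unique-peptide ratios, log2 normalized.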

Assay [3] concerns Aspergillus fumigatus. The assay can be described thus: Induction of change in nuclear transport factor NTF-2, putative protein level in iTRAQ-116 labelled secreted fraction of drug-resistant Aspergillus fumigatus EMFR-S678P at 0.12 ug/ml after 48 hrs in YPD medium by MS (MS/MS) analysis relative to control. A digest of the protocol: as §1
The subject of assay [4] is Aspergillus fumigatus. The assay can be described thus: Induction of change in NAP family protein level in iTRAQ-118 labelled cell wall fraction of drug-susceptible Aspergillus fumigatus KU80 delta-akuB at 0.12 ug/ml after 24 hrs in YPD medium by MS (MS/MS) analysis relative to control. In outline: (§3)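 Conidia at 1 × 10⁵/ml grown shaking at 37°C in YPD with or without 0.12 μg/ml caspofungin; mycelia filtered at 24 or 48 h. Secreted fraction taken from the filtrate; cell wall/plasma membrane pellet recovered after French-press lysis and a 5,000 × g spin. Proteins trypsin-digested and iTRAQ-labelled, drug vs no-drug channels at each time, then 2D LC-MS/MS. Protein ratio is the median of ratios from uniquely assigned peptides after median normalization.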

Assay [5] has as its system Aspergillus fumigatus. The assay can be described thus: Induction of change in SUN domain protein (Uth1), putative protein level in iTRAQ-118 labelled cell wall fraction of drug-resistant Aspergillus fumigatus EMFR-S678P at 0.12 ug/ml after 24 hrs in YPD medium by MS (MS/MS) analysis relative to control. A digest of the protocol: as §1
Assay [6] relates to Aspergillus fumigatus. Kind of assay: Induction of change in phosphoglycerate kinase PgkA, putative protein level in iTRAQ-118 labelled cell wall fraction of drug-resistant Aspergillus fumigatus EMFR-S678P at 0.12 ug/ml after 24 hrs in YPD medium by MS (MS/MS) analysis relative to control. A digest of the protocol:
as §1

In assay [7] the test system is Aspergillus fumigatus. Kind of assay: Induction of change in citrate synthase, eukaryotic protein level in iTRAQ-116 labelled secreted fraction of drug-susceptible Aspergillus fumigatus KU80 delta-akuB at 0.12 ug/ml after 48 hrs in YPD medium by MS (MS/MS) analysis relative to control. A digest of the protocol:
as §3

The test system of assay [8] is Aspergillus fumigatus. The assay can be described thus: Induction of change in ribosomal protein L29/heparin/heparan sulfate interacting gene expression in drug-susceptible Aspergillus fumigatus KU80 delta-akuB at 0.12 ug/ml after 24 hrs in YPD medium by microarray analysis relative to control. In outline:
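Mycelia grown from 1 × 10⁵ conidia/ml in YPD at 37°C, 225 rpm, with or without 0.12 μg/ml caspofungin. Total RNA extracted, DNase-treated; 2 μg labelled per TIGR SOP M007 for whole-genome array hybridization. Three independent experiments with dye flip (6 replicates); >2-fold change deemed significant.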

Assay [9] relates to Aspergillus fumigatus. The assay can be described thus: Induction of change in 60s ribosomal protein yl17-b gene expression in drug-susceptible Aspergillus fumigatus KU80 delta-akuB at 0.12 ug/ml after 24 hrs in YPD medium by microarray analysis relative to control. In outline: (§4)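 Mycelia grown in YPD ± 0.12 μg/ml caspofungin (1 × 10⁵ conidia/ml, 37°C, shaking) and harvested at 24 or 48 h. Total RNA extracted, DNase-treated and quality-checked; 2 μg labelled per TIGR SOP M007 and hybridized to whole-genome arrays. Three independent experiments with dye flip (6 replicates); drug vs untreated fold change.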

Assay [10] has as its system Aspergillus fumigatus. Kind of assay: Induction of change in C2H2 transcription factor (Rpn4), putative gene expression in drug-susceptible Aspergillus fumigatus KU80 delta-akuB at 0.12 ug/ml after 48 hrs in YPD medium by microarray analysis relative to control. A digest of the protocol: as §4
The subject of assay [11] is Aspergillus fumigatus. The assay can be described thus: Induction of change in cytosolic small ribosomal subunit protein S12 protein level in iTRAQ114 labelled secreted fraction of drug-susceptible Aspergillus fumigatus KU80 delta-akuB at 0.12 ug/ml after 24 hrs in YPD medium by MS (MS/MS) analysis relative to control. In outline: as §3
The subject of assay [12] is Aspergillus fumigatus. The assay can be described thus: Induction of change in 60S ribosomal protein L7 protein level in iTRAQ114 labelled cell wall fraction of drug-susceptible Aspergillus fumigatus KU80 delta-akuB at 0.12 ug/ml after 24 hrs in YPD medium by MS (MS/MS) analysis relative to control. In outline: as §3
Assay [13] concerns Aspergillus fumigatus. The assay can be described thus: Induction of change in choline oxidase (CodA), putative protein level in iTRAQ-116 labelled secreted fraction of drug-susceptible Aspergillus fumigatus KU80 delta-akuB at 0.12 ug/ml after 48 hrs in YPD medium by MS (MS/MS) analysis relative to control. A digest of the protocol: as §3
The subject of assay [14] is Aspergillus fumigatus. The assay can be described thus: Induction of change in 60S acidic ribosomal protein P2 gene expression in drug-susceptible Aspergillus fumigatus KU80 delta-akuB at 0.12 ug/ml after 24 hrs in YPD medium by microarray analysis relative to control. A digest of the protocol: as §4
Assay [15] has as its system Aspergillus fumigatus. Kind of assay: Induction of change in 60S ribosomal protein P0 protein level in iTRAQ114 labelled cell wall fraction of drug-susceptible Aspergillus fumigatus KU80 delta-akuB at 0.12 ug/ml after 24 hrs in YPD medium by MS (MS/MS) analysis relative to control. In outline:
as §3

Assay [16] deals with Aspergillus fumigatus. The assay can be described thus: Induction of change in 60S ribosomal protein L10 protein level in iTRAQ-118 labelled cell wall fraction of drug-susceptible Aspergillus fumigatus KU80 delta-akuB at 0.12 ug/ml after 24 hrs in YPD medium by MS (MS/MS) analysis relative to control. A digest of the protocol: as §3
Assay [17] relates to Aspergillus fumigatus. Kind of assay: Induction of change in mitochondrial hypoxia responsive domain protein level in iTRAQ-118 labelled cell wall fraction of drug-resistant Aspergillus fumigatus EMFR-S678P at 0.12 ug/ml after 48 hrs in YPD medium by MS (MS/MS) analysis relative to control. A digest of the protocol:
as §1

Assay [18] concerns Aspergillus fumigatus. Kind of assay: Induction of change in thioredoxin TrxA protein level in iTRAQ-118 labelled cell wall fraction of drug-susceptible Aspergillus fumigatus KU80 delta-akuB at 0.12 ug/ml after 24 hrs in YPD medium by MS (MS/MS) analysis relative to control. A digest of the protocol: as §2

Regarding `CC[C@H](C)C[C@H](C)CCCCCCCCC(=O)N[C@H]1C[C@@H](O)[C@@H](NCCN)NC(=O)[C@@H]2[C@@H](O)CCN2C(=O)[C@H]([C@H](O)CCN)NC(=O)[C@H]([C@H](O)[C@@H](O)c2ccc(O)cc2)NC(=O)[C@@H]2C[C@@H](O)CN2C(=O)[C@H]([C@@H](C)O)NC1=O` [CASPOFUNGIN], the “fold change (FC)” value in the assay on Aspergillus fumigatus [1] is recorded as -1.07; with Aspergillus fumigatus [2], 2.1; with Aspergillus fumigatus [3], 1.07; in the assay on Aspergillus fumigatus [4], 2.8; in the assay with Aspergillus fumigatus [5], 1.07; in the assay with Aspergillus fumigatus [6], -1.15. The “fold change (FC)” value with Aspergillus fumigatus [7] is -1.6; in the assay with Aspergillus fumigatus [8] it was 6.5; in the assay with Aspergillus fumigatus [9], 3.5; in the assay on Aspergillus fumigatus [10], -2.4; in the assay on Aspergillus fumigatus [11], 1.5; with Aspergillus fumigatus [12], 2. Further, the “fold change (FC)” value in the assay with Aspergillus fumigatus [13] is given as -2; with Aspergillus fumigatus [14], 4.3; in the assay on Aspergillus fumigatus [15], 2.1; in the assay with Aspergillus fumigatus [16], 2.3; with Aspergillus fumigatus [17], 1.07; with Aspergillus fumigatus [18], -3.2.

For the origin of these results see ChEMBL document CHEMBL1687827, “Profiling the Aspergillus fumigatus proteome in response to caspofungin” (2011).
